Results taken from ChEMBL document CHEMBL1921751, “Discovery of small molecules that enhance astrocyte differentiation in rat fetal neural stem cells” (Bioorg Med Chem Lett, 2011).
Activity calls are given as the source filed them. The calls are words filed in the database; no cut-off is given here.

Key:
[1] = test system: NSC; test: Induction of GFAP mRNA expression in Sprague-Dawley rat embryonic cortex NSC at 5 uM after 1 day by RT-PCR analysis relative to control; type: functional
Procedure, shortened: (§1)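 First-strand cDNA was made from 2 µg total RNA using oligo(dT) primers and RevertAid reverse transcriptase. PCR ran 94 °C 5 min, then 26 cycles of 94 °C, 55–58 °C and 72 °C (0.5 min each), with a final 72 °C extension for 10 min.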

[2] = test system: NSC; test: Induction of S100 mRNA expression in Sprague-Dawley rat embryonic cortex NSC at 5 uM after 1 day by RT-PCR analysis relative to control; type: functional; procedure, shortened: as §1
[3] = test system: NSC; test: Induction of Sprague-Dawley rat embryonic cortex NSC differentiation assessed as GFAP-positive cells at 5 uM after 4 days by immunocytochemistry analysis relative to control; type: functional
Procedure, shortened: (§2)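 E14 rat cortical NSCs were grown as neurospheres, dissociated and plated on poly-D-lysine in growth-factor-free medium with 2% B27. They received 5 µM compound or 0.05% DMSO at 37 °C, 5% CO2, for 4 days. Cells were fixed in 4% PFA, stained with anti-GFAP or TuJ1 plus Cy3 secondary, and DAPI-counterstained. Positive/DAPI cells in random fields were normalised to control; mean±SEM, n=6, t-test.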

[4] = test system: NSC; test: Induction of Sprague-Dawley rat embryonic cortex NSC differentiation assessed as TuJ1-positive cells at 5 uM after 4 days by immunocytochemistry analysis; type: functional, cell-based; procedure, shortened: as §2
[5] = test system: NSC; test: Induction of beta3 tubulin mRNA expression in Sprague-Dawley rat embryonic cortex NSC at 5 uM after 1 day by RT-PCR analysis; type: functional, cell-based; procedure, shortened: as §1
[6] = test system: NSC; test: Cytotoxicity against Sprague-Dawley rat embryonic cortex NSC assessed as changes in morphology at 5 uM after 4 days by microscopic analysis; type: cell-based; conditions: 96 h
[7] = test system: NSC; test: Cytotoxicity against Sprague-Dawley rat embryonic cortex NSC assessed as reduction in nuclei count at 5 uM after 4 days using DAPI staining by fluorescent microscopic analysis; type: cell-based; conditions: 96 h

SMILES	Activity [1]	Activity [2]	Activity [3]	Activity [4]	Activity [5]	fold change (FC) [1]	fold change (FC) [2]	fold change (FC) [3]	Activity [6]	Activity [7]
O=S(=O)(Cc1ccccc1)NC(c1ccc(F)cc1)c1nnc(-c2ccccc2)o1 (configuration not stated)	Active	Active	Active	inactive	inactive	–	–	–	–	–
CC(C)(C)OC(=O)NC(c1ccc(F)cc1)c1nnc(-c2ccccc2)o1 (configuration not stated)	Active	Active	Active	inactive	inactive	–	–	–	–	–
O=C(NC(c1ccc(F)cc1)c1nnc(-c2ccccc2)o1)c1ccccc1 (configuration not stated)	Active	Active	Active	inactive	inactive	–	–	–	–	–
O=C(Cc1ccccc1)NC(c1ccccc1)c1nnc(-c2ccccc2)o1 (configuration not stated)	–	–	–	inactive	inactive	2	2	2	Non-toxic	Non-toxic
O=C(Cc1ccccc1)NC(c1ccc(F)cc1)c1nnc(-c2ccccc2)o1 (configuration not stated)	–	–	–	inactive	inactive	2	2	2	–	–
O=S(=O)(NC(c1ccc(F)cc1)c1nnc(-c2ccccc2)o1)c1ccccc1 (configuration not stated)	Active	Active	Active	inactive	inactive	–	–	–	–	–
